Experimental findings from ChEMBL document CHEMBL3259598, “Lignan dicarboxylates and terpenoids from the flower buds of Cananga odorata and their inhibitory effects on melanogenesis” (J Nat Prod, 2014) are described below.

Series [1] can be described thus: Inhibition of melanogenesis in mouse B16-4A5 cells after 72 hrs by spectrophotometry relative to control. The format is functional, cell-based. In outline:
(§1)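 Murine B16 melanoma 4A5 cells seeded at 2.0 × 10^4 cells/well in 24-well plates and cultured 24 h, then given test compound (DMSO, final 0.1%) plus 1 mM theophylline for 72 h. Cells trypsinized, washed and lysed in 1 M NaOH at 80 °C for 30 min; lysate absorbance read at 405 nm. Inhibition is corrected for cell viability, mean ± SEM (n = 4); IC50 determined graphically.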

The nature of series [2]: Inhibition of melanogenesis in mouse B16-4A5 cells at 3 uM after 72 hrs by spectrophotometry relative to control. The format is functional. The conditions noted are these: B16-4A5, 72 h. In outline: as §1
A short description of series [3]: Inhibition of melanogenesis in mouse B16-4A5 cells at 1 uM after 72 hrs by spectrophotometry relative to control. The format is functional. The note with it: B16-4A5, 72 h. In outline:
as §1

Series [4] in a line: Inhibition of melanogenesis in mouse B16-4A5 cells at 10 uM after 72 hrs by spectrophotometry relative to control. Format: functional. The note with it: B16-4A5, 72 h. In outline: as §1
Series [5] in a line: Cytotoxicity against mouse B16-4A5 cells assessed as viable cells at 30 uM after 72 hrs by WST-8 assay. The format is cell-based. The note with it: read-out: Activity. A digest of the protocol: (§2)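 B16 melanoma 4A5 cells (DMEM, 4.5 g/L glucose, 10% FBS, 37 °C, 5% CO2) seeded at 5.0 × 10^4 cells/well in 96-well plates, grown 24 h, then exposed to test compound (DMSO, final 0.1%) for 70 h. After a PBS wash, cells were given DMEM plus WST-8 for 2 h more. Formazan read at 450 nm (reference 655 nm).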

A short description of series [6]: Cytotoxicity against mouse B16-4A5 cells assessed as viable cells at 10 uM after 72 hrs by WST-8 assay. The conditions noted are these: read-out: Activity. The format is cell-based. A digest of the protocol:
as §2

Series [7] can be described thus: Inhibition of melanogenesis in mouse B16-4A5 cells at 30 uM after 72 hrs by spectrophotometry relative to control. The conditions noted are these: B16-4A5, 72 h. Format: functional. A digest of the protocol:
as §1

A short description of series [8]: Inhibition of melanogenesis in mouse B16-4A5 cells at 100 uM after 72 hrs by spectrophotometry relative to control. Format: functional. The conditions noted are these: B16-4A5, 72 h. A digest of the protocol: as §1
Series [9] can be described thus: Inhibition of melanogenesis in mouse B16-4A5 cells at 1000 uM after 72 hrs by spectrophotometry relative to control. The note with it: B16-4A5, 72 h. Format: functional. In outline:
(§3)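 B16 melanoma 4A5 cells were grown in DMEM (4.5 g/L glucose) with 10% FBS and penicillin/streptomycin at 37 °C, 5% CO2, then seeded at 2.0 × 10^4 cells/well. After 24 h, compound (DMSO stock, 0.1% DMSO final) was added with 1 mM theophylline for 72 h. Cells were trypsinized, washed, lysed in 1 M NaOH (80 °C, 30 min) and read at 405 nm. Inhibition was corrected for WST-8 viability; mean ± SEM, n = 4.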

Series [10] can be described thus: Inhibition of melanogenesis in mouse B16-4A5 cells at 300 uM after 72 hrs by spectrophotometry relative to control. Format: functional. The conditions noted are these: B16-4A5, 72 h. In outline: as §3
[11] abbreviates: Mus musculus, B16-4A5, 72 h, read-out: IC50.

The structures appear in SMILES notation.

Regarding `CC1(C)C[C@H](OC(=O)c2ccccc2)[C@@]23CC[C@@H](O)[C@@](C)(CC[C@H]12)C3`, the IC50 in series [1] (setting [11]) amounted to 3 µM. Further, in series [2], the inhibition at 3 µM is 40.2%. Also, the inhibition at 1 µM in series [3] was 45.3%. Also, the inhibition at 10 µM in [4] was found to be 66.7%. Further, in series [5], the viability at 72 h, 30 µM amounted to 7.9%. Moreover, the viability at 72 h, 10 µM in series [6] worked out at 75.9%.
Consider `O=C(OC[C@H]1CC[C@](CO)(CCO)[C@@H](O)C1)C(=C/c1ccc(O)cc1)/C(=C\c1ccc(O)c(O)c1)C(=O)OC[C@H]1CC[C@](CO)(CCO)[C@@H](O)C1`, for which the half-maximal inhibitory concentration (IC50) in series [1] (setting [11]) is 5 µM. Also, the inhibition at 3 µM in series [2] was found to be 45%. Moreover, in [3], the inhibition at 1 µM came out at 36.1%. For the same compound, the inhibition at 10 µM in [4] turned out to be 59%. Further, the inhibition at 30 µM in series [7] turned out to be 49.8%. Besides, in series [5], the viability at 72 h, 30 µM is over 95.2%. Besides, the inhibition at 100 µM in series [8] worked out at 44.2%.
On to `COc1ccc(/C=C(C(=O)OC[C@H]2CC[C@](CO)(CCO)[C@@H](O)C2)\C(=C/c2ccc(OC)c(OC)c2)C(=O)OC[C@H]2CC[C@](CO)(CCO)[C@@H](O)C2)cc1`, for which, in series [2], the inhibition at 3 µM was determined as 24.1%. The inhibition at 1 µM in series [3] was 34.4%. Further, the inhibition at 10 µM in series [4] was found to be 8.1%. In series [7], the inhibition at 30 µM is -19.9%. For the same compound, the viability at 72 h, 30 µM in series [5] was determined as 68.8%. Besides, in series [6], the viability at 72 h, 10 µM was determined as 82%. In series [8], the inhibition at 100 µM is -15.7%.
On to `OCC[C@@]1(CO)CC[C@H](CO)C[C@@H]1O`, for which, in [1] (setting [11]), the IC50 turned out to be 2 µM. Moreover, the inhibition at 3 µM in series [2] came to 55.1%. Further, in series [3], the inhibition at 1 µM is 45%. Also, the inhibition at 10 µM in series [4] turned out to be 55.9%. Moreover, the inhibition at 30 µM in [7] was determined as 51.6%. For the same compound, in series [5], the viability at 72 h, 30 µM is over 95.2%. The inhibition at 100 µM in series [8] was determined as 25.6%.
`CC(C)[C@@H]1CC[C@@]2(C)[C@H](O)CCC(C=O)=C[C@@H]12` [APHANAMOL II] displayed an IC50 in series [1] of over 100 µM. Further, in series [2], the inhibition at 3 µM came to 34.3%. Further, the inhibition at 1 µM in series [3] was 37.6%. In addition, the inhibition at 10 µM in [4] is 32.9%. Moreover, the inhibition at 30 µM in series [7] came out at 28.3%. Also, in [5], the viability at 72 h, 30 µM was over 74.5%. Besides, the inhibition at 100 µM in series [8] was 42.1%.
As for `OC[C@H]1O[C@@H](Oc2ccc(O)cc2)[C@H](O)[C@@H](O)[C@@H]1O` [ARBUTIN], the inhibition at 1000 µM in series [9] is 83.7%. Besides, in series [1] (setting [11]), the IC50 came to 174 µM. In addition, the inhibition at 10 µM in series [4] worked out at 10.6%. For the same compound, the inhibition at 30 µM in series [7] came out at 20.4%. Moreover, the inhibition at 300 µM in series [10] was 61.5%. In addition, in series [8], the inhibition at 100 µM turned out to be 38.1%.

As usually defined, the IC50 is the midpoint of a concentration-inhibition curve. As a reminder, the inhibition is the drop in the measured response relative to a control, in per cent.
